These results are taken from ChEMBL document CHEMBL2384965, “ABSOLUTE CONFIGURATION AND BIOLOGICAL PROPERTIES OF ENANTIOMERS OF CFTR INHIBITOR BPO-27” (ACS Med Chem Lett, 2013).

Activity calls are given as the source filed them. The calls are words filed in the database; no cut-off is given here.

Data set [1] can be described thus: Drug metabolism in rat liver microsomes at 5 uM measured over 4 hrs by LC/MS analysis in presence of NADPH. The data set is classed as ADME, Microsome. The conditions noted are these: read-out: Drug metabolism. (In general: Liver microsomes are a subcellular fraction often used to study metabolism.)
The target in data set [2] is T1, Cystic fibrosis transmembrane conductance regulator (Homo sapiens, UniProt P13569). The data set is described as follows: Inhibition of wild type human CFTR chloride conductance expressed in forskolin-stimulated rat FRT cells at 100 nM by short-circuit current analysis in presence of transepithelial chloride gradient. The data set is classed as cell-based. The procedure, abridged:
(§1)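 FRT epithelial cells expressing human wild-type CFTR, basolateral membrane permeabilized with amphotericin B, transepithelial chloride gradient applied. CFTR chloride conductance activated with 10 μM forskolin; inhibition read as the reduction in short-circuit current.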
Target sequence in this assay (P13569 whole entry, looked up): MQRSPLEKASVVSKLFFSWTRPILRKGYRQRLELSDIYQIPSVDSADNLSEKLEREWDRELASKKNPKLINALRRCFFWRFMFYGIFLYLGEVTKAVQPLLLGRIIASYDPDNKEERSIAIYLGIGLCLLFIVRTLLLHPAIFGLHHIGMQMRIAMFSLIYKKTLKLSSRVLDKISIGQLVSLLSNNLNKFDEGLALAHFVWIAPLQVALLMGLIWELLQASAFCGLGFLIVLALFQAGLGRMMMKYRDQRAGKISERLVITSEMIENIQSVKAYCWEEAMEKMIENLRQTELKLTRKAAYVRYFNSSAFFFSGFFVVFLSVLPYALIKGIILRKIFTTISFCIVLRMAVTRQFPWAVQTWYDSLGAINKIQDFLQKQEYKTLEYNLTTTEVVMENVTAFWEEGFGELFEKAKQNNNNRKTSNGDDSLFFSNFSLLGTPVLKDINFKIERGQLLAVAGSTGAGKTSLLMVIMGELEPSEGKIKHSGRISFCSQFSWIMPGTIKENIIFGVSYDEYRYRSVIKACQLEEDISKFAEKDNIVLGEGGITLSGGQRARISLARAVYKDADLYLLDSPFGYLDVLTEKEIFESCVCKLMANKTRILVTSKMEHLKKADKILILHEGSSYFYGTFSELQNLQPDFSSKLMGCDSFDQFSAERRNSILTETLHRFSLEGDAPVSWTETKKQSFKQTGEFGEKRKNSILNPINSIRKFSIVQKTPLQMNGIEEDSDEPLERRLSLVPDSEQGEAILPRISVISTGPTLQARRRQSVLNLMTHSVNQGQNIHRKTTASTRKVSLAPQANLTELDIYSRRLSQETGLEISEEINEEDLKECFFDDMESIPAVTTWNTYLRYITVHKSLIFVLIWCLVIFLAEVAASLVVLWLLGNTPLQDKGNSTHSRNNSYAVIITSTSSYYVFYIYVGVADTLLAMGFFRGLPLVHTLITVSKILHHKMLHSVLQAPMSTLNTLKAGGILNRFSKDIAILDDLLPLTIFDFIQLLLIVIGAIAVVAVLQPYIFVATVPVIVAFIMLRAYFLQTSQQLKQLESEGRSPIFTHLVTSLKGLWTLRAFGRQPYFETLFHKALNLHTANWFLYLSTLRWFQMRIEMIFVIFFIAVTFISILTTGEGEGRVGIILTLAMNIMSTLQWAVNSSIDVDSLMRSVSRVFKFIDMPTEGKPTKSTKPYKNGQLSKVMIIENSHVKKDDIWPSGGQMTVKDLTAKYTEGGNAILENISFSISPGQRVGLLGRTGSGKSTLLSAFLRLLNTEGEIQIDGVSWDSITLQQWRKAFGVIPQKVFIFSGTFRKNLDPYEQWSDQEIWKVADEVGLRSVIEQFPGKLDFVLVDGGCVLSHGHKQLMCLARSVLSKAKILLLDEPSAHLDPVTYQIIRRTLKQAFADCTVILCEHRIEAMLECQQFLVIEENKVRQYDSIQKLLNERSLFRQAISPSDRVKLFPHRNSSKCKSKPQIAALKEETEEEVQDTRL

Data set [3] in a line: Drug uptake in CD1 mouse kidney at 10 mg/kg, ip administered as bolus dose measured at 4 hrs by LC-MS analysis. The data set is classed as ADME, organism-based. Also noted: dose 10 mg/kg, route intraperitoneal. The conditions noted are these: read-out: Drug uptake. The method in brief:
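Mice received a single bolus intraperitoneal dose of 10 mg/kg in 5% DMSO, 2.5% Tween-80 and 2.5% PEG400 in water. Kidney homogenate was taken at 4 h and the compound measured by LC/MS (3 mice).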

Data set [4] can be described thus: Half life in CD1 mouse at 10 mg/kg, ip administered as bolus dose. The format is ADME, organism-based. Also noted: dose 10 mg/kg, route intraperitoneal. Particulars: in vivo. The method in brief: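 Single bolus i.p. dose of 10 mg/kg in mice, given in 5% DMSO, 2.5% Tween-80 and 2.5% PEG400 in water. Blood sampled at set times; serum compound measured by LC/MS ion chromatograms (m/z 548 [M+H]+) against a calibration of known amounts spiked into blood (linear, sensitivity better than 500 nM). Mean ± S.E., n = 3; t1/2 from the decay of the parent compound.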

Data set [5] concerns Serum. The data set is described as follows: Metabolic stability in mouse serum assessed as formation of (S)-BPO-27 at 5 mg measured at 4 hrs by hydrogen-deuterium exchange assay. The data set is classed as ADME, cell-free.
The test system of data set [6] is Serum. The data set is described as follows: Metabolic stability in mouse serum at 5 mg after 4 hrs by hydrogen-deuterium exchange assay. The data set is classed as ADME, cell-free.
For data set [7], the target named is T1, Cystic fibrosis transmembrane conductance regulator. The data set is described as follows: Inhibition of wild type human CFTR chloride conductance expressed in forskolin-stimulated rat FRT cells by short-circuit current analysis in presence of transepithelial chloride gradient. The format is cell-based. The procedure, abridged: as §1

For the molecule `Cn1c(=O)c2c(-c3ccccc3)n3c(c2n(C)c1=O)[C@@H](c1ccc(Br)o1)Oc1ccc(C(=O)O)cc1-3`, the metabolised at 4 h, 5 µM in data set [1] is below 5%.
With `CCOC(=O)c1ccc2c(c1)-n1c(-c3ccccc3)c3c(=O)n(C)c(=O)n(C)c3c1[C@@H](c1ccc(Br)o1)O2`, the inhibition entry in data set [2] was “inactive”.
As for `Cn1c(=O)c2c(-c3ccccc3)n3c(c2n(C)c1=O)[C@H](c1ccc(Br)o1)Oc1ccc(C(=O)O)cc1-3`, the concentration at 4 h in data set [3] was determined as 600 nM. In data set [4], this molecule had a half-life of 1.6 h. Moreover, the metabolised at 4 h, 5 µM in data set [1] is below 5%. In data set [5], the Stability entry is reported as “Stable”.
Take `CC(C)N.Cn1c(=O)c2c(-c3ccccc3)n3c(c2n(C)c1=O)[C@@H](c1ccc(Br)o1)Oc1ccc(C(=O)O)cc1-3` [listing 1 of 2 here]: in data set [6], the Stability entry is recorded as “Stable”.
Take `CC(C)N.Cn1c(=O)c2c(-c3ccccc3)n3c(c2n(C)c1=O)[C@@H](c1ccc(Br)o1)Oc1ccc(C(=O)O)cc1-3` [listing 2 of 2 here]: the inhibition entry in data set [2] was “inactive”.
For `CC(C)N.Cn1c(=O)c2c(-c3ccccc3)n3c(c2n(C)c1=O)[C@H](c1ccc(Br)o1)Oc1ccc(C(=O)O)cc1-3` [listing 1 of 2 here], in data set [2], the inhibition result is “Active”. In addition, the inhibition result in data set [7] was “Dose-dependent effect”.
Regarding `CC(C)N.Cn1c(=O)c2c(-c3ccccc3)n3c(c2n(C)c1=O)[C@H](c1ccc(Br)o1)Oc1ccc(C(=O)O)cc1-3` [listing 2 of 2 here], the IC50 in data set [7] worked out at 4 nM.

The half-life is how long it takes for the measured level to halve. Low readings indicate rapid decline, high ones slow decline. The term IC50 denotes the point on the concentration scale where inhibition reaches its midpoint.
